# Only some compounds are listed: those with a hit (about 2.4% of all), similar ones and a draw of the others.
# SUMO1-SIM PPI – modulators of SUMO1 protein-protein interactions, primary screen, biochemical, uHTS; Small ubiquitin-related modifier 1 (Homo sapiens), P63165; SUMO1 binding to a labelled peptide, TR-FRET, 1 h; inhibition, % at 20 µM; 360,000 tested, 0.33% active; in the data active means inhibition above about 37%
# Target sequence (P63165 whole entry, looked up): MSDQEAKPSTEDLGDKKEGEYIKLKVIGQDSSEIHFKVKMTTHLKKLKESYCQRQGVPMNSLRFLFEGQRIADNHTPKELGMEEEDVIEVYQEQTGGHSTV
# Scp1 inh – Scp-1 phosphatase inhibitors, primary screen, biochemical, colorimetric, uHTS. Recombinant Scp1, phosphopeptide, malachite green phosphate absorbance. AID 493091, 2011. inhibition, % at 20 µM. Carboxy-terminal domain RNA polymerase II polypeptide A small phosphatase 1 (Homo …. 340,000 tested, 0.88% active;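 active means inhibition above about 50% at 20 µM, limit read from the data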
# Target sequence (Q9GZU7 76-261 limits assumed): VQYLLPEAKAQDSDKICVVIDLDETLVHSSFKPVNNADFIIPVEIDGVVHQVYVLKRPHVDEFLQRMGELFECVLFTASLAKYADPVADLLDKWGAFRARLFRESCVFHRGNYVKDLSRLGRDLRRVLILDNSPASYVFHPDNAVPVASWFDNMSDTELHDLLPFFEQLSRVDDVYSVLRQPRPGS
#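 System: truncated SCP-1 phosphatase (76-261aa); medium: Tris acetate buffer pH 5.5 with MgCl2 and Tween-20; incubation: 45 min room-temperature reaction, 5 min colour, 30 min stabiliser; compound: single 20 µM dose, 1% DMSO; reagent: Phosphorylated 17-residue peptide substrate; read-out: % inhibition at 20 µM; technique: colorimetric free-phosphate detection, absorbance 630 nm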
# LMPTP inh – LMPTP phosphatase inhibitors, primary screen, biochemical, fluorescence intensity, uHTS; Low molecular weight phosphotyrosine protein phosphatase (Homo sapiens), P24666; recombinant LMPTP-A, OMFP fluorogenic substrate; inhibition, % at 20 µM; 360,000 tested, 0.22% active; AID 651560, 2012;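 active means compounds that cut the enzyme signal by at least half of the control window in the single-dose screen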
# Target sequence (P24666 whole entry, looked up): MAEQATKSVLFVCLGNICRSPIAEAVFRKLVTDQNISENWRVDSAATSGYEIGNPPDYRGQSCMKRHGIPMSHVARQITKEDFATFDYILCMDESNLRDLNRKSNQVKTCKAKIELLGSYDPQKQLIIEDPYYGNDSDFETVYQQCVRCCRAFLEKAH
#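 test system = LMPTP-A | amount = 0.625 nM LMPTP-A final | reagent = fluorogenic phosphatase substrate OMFP at 400 µM final | incubation = 50 min at room temperature | benchmarks = no-enzyme low control, uninhibited high control | medium = Bis-Tris pH 6.0, DTT, detergent | signal = fluorescence intensity of OMFP turnover product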
# NadD block – inhibitors of S. aureus NadD, primary screen, biochemical, colorimetric, uHTS | Nicotinate-nucleotide adenylyltransferase NadD (Staphylococcus aureus N315) | purified NadD enzyme, colorimetric absorbance read-out | inhibition, % at 20 µM | 360,000 tested, 0.78% active; in the data active means inhibition above about 26%
# DNMT1 block – human DNMT1 methyltransferase inhibitors, primary screen, biochemical, molecular beacon, fluorescence, HinP1I cleavage, uHTS; inhibition (reported as % activation of signal), % at 10 µM; 360,000 tested, 0.83% active; AID 588458, 2011; DNA (cytosine-5)-methyltransferase 1 (Homo sapiens), P26358; in the data active means inhibition above about 50%
# STEP inh – STEP phosphatase inhibitors, primary screen, biochemical, fluorescence intensity, uHTS; Tyrosine-protein phosphatase non-receptor type 5 (Homo sapiens), P54829; recombinant STEP, OMFP fluorogenic substrate; inhibition, % at 20 µM; 360,000 tested, 0.25% active;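 active means inhibition at 20 µM, scaled per plate between control wells, above about 37%, limit read from the data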
#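 material = STEP tyrosine phosphatase | reagent = fluorogenic phosphatase substrate OMFP at 25 µM final | doses = single compound dose of 20 µM, 1% DMSO final | schedule = 20 min reaction, room temperature, in the dark | measured by = fluorescence, 480/540 nm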
# A number is an active result; – = inactive; · = no result shown; ! = not confirmed by another sample.
SMILES,SUMO1-SIM PPI,Scp1 inh,LMPTP inh,NadD block,DNMT1 block,STEP inh
CC(C)C(=O)Nc1ccc(C(=O)N/N=C/C2CC3C=CC2C3)cc1 (centres undefined),40,–,–,–,–,–
COc1cc(-c2nc(-c3ccc(Br)o3)no2)cc(OC)c1OC,53,–,–,–,–,–
Oc1ccc(-c2nc3ccc4ccccc4c3c3c2CCC3)cc1O,–,–,–,39.2,–,–
CCn1cc([N+](=O)[O-])c(C(=O)N2N=C(c3ccc4ccccc4c3)CC2c2cc(Br)ccc2O)n1 (centres undefined),–,–,–,40,–,–
O=C(CCn1nnc(-c2cccs2)n1)NCc1ccccc1Cl,–,–,–,–,–,–
CCC1(C)NC(=O)N(CC(=O)Nc2sc3c(c2C(=O)OC)CCCCC3)C1=O (centres undefined),–,–,–,–,–,–
CCc1ccc(CNC(=O)Cc2ccc(NC(=O)C3=C(C)OCCS3)cc2)cc1,–,85.2,–,–,–,–
CCCNC(=O)COC(=O)/C=C/c1ccco1,–,–,–,–,–,–
Cn1c(=O)n(C)c2cc(N3CCOCC3)c(NC(=O)c3ccc(F)cc3)cc21,48.8,–,–,–,–,–
O=Cc1cccn1-c1c(C(=O)O)cnn1-c1ccccc1,42,–,–,–,–,–
N#C/C(=C/c1ccc(-c2cc([N+](=O)[O-])ccc2Cl)o1)C(N)=O,39,–,–,–,–,–
c1coc(-c2nc(-c3ccco3)c(-c3ccco3)nc2-c2ccco2)c1,83,93,82,46,117,94
Cn1c(SCC(=O)c2ccccc2)ncc(C(=O)Nc2ccccc2)c1=O,–,–,–,–,–,–
Cc1c(C(=O)Nc2ccc3c(c2)OCO3)oc2ccccc12,–,–,–,–,–,–
O=C(O)CCCN1C(=O)/C(=C\c2ccc(-c3nc4ccccc4s3)o2)SC1=S,55.9,75.1,–,–,85.2,64.6
CC(=O)OCCn1c(C)[n+](CCOC(C)=O)c2cc(Cl)c(Cl)cc21,–,–,–,–,–,–
O=C(Nc1ccc2c(c1)OCO2)c1cc(-c2ccc(O)cc2)on1,38.8,–,–,–,–,–
S=c1[nH]nc(-c2cccnc2)n1/N=C/C=C/c1ccccc1,–,–,–,–,–,–
O=c1oc2cc(O)c(Cl)cc2c2ccccc12,–,–,–,–,–,–
C/C(=N\Nc1ccc(C(=O)O)cc1)c1ccc(Br)cc1,–,52,–,–,–,–
COc1ccc2cc(C(=O)NCc3ccccc3)[nH]c2c1,–,–,–,–,–,–
COC(=O)c1cc(C(=O)OC)cc(-n2c(C)cc(C(=O)CC#N)c2C)c1,–,–,–,–,–,–
Cc1nc2ccccc2c2oc(C(=O)N3CCN(C(=O)c4ccco4)CC3)cc12,–,–,–,–,–,–
CCOC(=O)N1CCC(NC(=O)c2oc3c(c2C)-c2[nH]ncc2CC3)CC1,–,–,–,–,–,–
CSc1nc(N(CCO)CCO)c2sc3nc(-c4ccco4)c4c(c3c2n1)CCC4,74,81,68,80,96,56
SMILES,SUMO1-SIM PPI,Scp1 inh,LMPTP inh,NadD block,DNMT1 block,STEP inh
CCCCCCNc1cc(C)oc(=O)c1C(C)=O,–,–,–,–,–,–
Cc1ccc(-c2cc(C(=O)NCCCn3ccnc3)c3cc(Br)ccc3n2)o1,–,–,–,49,–,–
Cc1cc(C(=O)NCc2ccco2)c2ccccc2n1,–,–,–,–,–,–
Cc1cc(Br)ccc1NC(=O)c1sc2ncnc(N3CCN(c4ccccn4)CC3)c2c1C,–,–,–,30,–,–
Cc1nc2c(C)cccn2c1/C(O)=C1\C(=O)C(=O)N(CCN(C)C)C1c1ccncc1 (centres undefined),–,–,–,–,–,–
Cc1c(-c2ccccc2)c(-c2ccc(OCCN(C)C)cc2)n2ccccc12,–,–,80.2,–,–,–
CCC(=O)N1CCN(c2ccccc2NC(=O)c2ccc([N+](=O)[O-])o2)CC1,–,–,–,–,–,–
N[C@@H](Cc1cc(I)c(Oc2ccc(O)c(I)c2)c(I)c1)C(=O)O,40!,–,–,58!,77!,–
Cc1ccc(S(=O)(=O)Nc2ccccc2C(=O)N2CCCC2)cc1,–,–,–,–,–,–
CCC(Sc1nc2ccsc2c(=O)n1Cc1ccc(C(=O)O)cc1)C(=O)Nc1cc(Cl)ccc1C (centres undefined),–,·,–,–,–,–
COc1ccc(OC)c(-c2csc(N(C)C(=O)Cc3ccccc3)n2)c1,–,–,–,–,–,–
COc1ccc(NC(=O)CCCCC(=O)Nc2ccc(OC)cc2OC)c(OC)c1,–,–,–,–,–,–
CCC(=O)NC(=S)Nc1ccc(NC(=S)NC(=O)c2ccccc2)cc1,–,–,–,–,–,–
CCNc1nc(NCC)n2c(SCC(=O)Nc3cccc(F)c3)nnc2n1,–,–,–,–,–,–
COC(=O)Cn1c(C)c(C(C)=O)c(C(C)=O)c1C,48,–,–,–,–,–
COc1ccc(-c2csc(N3N=C(C)C(C)C3=O)n2)cc1 (centres undefined),–,–,–,–,–,–
O=C(Nc1ccc(-n2nncc2-c2ccco2)cc1)c1cc2ccccc2oc1=O,57,–,–,–,112,45
Cc1cc(C)cc(NC(=O)c2ccc(CNc3c(N4CCCC4)c(=O)c3=O)cc2)c1,51.5,–,–,–,–,–
O=[N+]([O-])c1cc(CN2CCCC2)c2cccnc2c1O,–,–,73.8,74.4,–,–
O=c1cc2c(=O)oc3cc(O)c(O)oc3c2c(O)c1O,–,85.5,60.6,–,–,96.4
N=c1c(C(=O)NCc2ccco2)cc2c(=O)n3ccccc3nc2n1CCc1ccccc1,–,–,55,–,–,–
CC1(C)CC(NCCN2CCN(C3=CC(=C(C#N)C#N)CC(C)(C)C3)CC2)=CC(=C(C#N)C#N)C1,–,–,–,–,–,–
Cc1n[nH]c(=S)n(NC(=O)CC(=O)Nn2c(=S)[nH]nc(C)c2=O)c1=O,–,–,–,–,–,–
O=C1c2ccc(Cl)cc2S(=O)(=O)c2cccc(C(=O)N3CCN(c4ncc(Br)cn4)CC3)c21,–,–,–,–,–,–
Cc1ccc2c(c1)c1ccc3c(c1n2C)C(=O)C=CC3=O,–,–,–,48,–,–
Cc1ccc(C2=NNC(=O)C(c3c[nH]c4ccccc34)C2)cc1 (centres undefined),55,–,–,–,–,–

# Assay outcomes deposited in PubChem BioAssay by Sanford-Burnham Center for Chemical Genomics.
